The values below come from ChEMBL document CHEMBL2384986, “Re-evolution of the 2-phenylquinolines: ligand-based design, synthesis, and biological evaluation of a potent new class of Staphylococcus aureus NorA efflux pump inhibitors to combat antimicrobial resistance” (J Med Chem, 2013).

The source made the active and inactive calls. The rule behind the calls is not given here.

The target in assay [1] is Quinolone resistance protein NorA (Staphylococcus aureus, UniProt P0A0J7). Put plainly: Inhibition of NorA in Staphylococcus aureus 1199B harboring grlA A116E mutant assessed as inhibition of ethidium bromide efflux measured for 5 mins by fluorometric analysis. In short, it runs like this: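 Fluorometric EtBr efflux assay in SA-1199B (norA overexpressing, GrlA A116E) over a 5 min time course, compared with no-inhibitor control. Increasing inhibitor concentrations were tested, and IC50 was read by inspection of the dose-response plots. Usually run in duplicate.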

For assay [2], the system named is Staphylococcus aureus. Kind of assay: Inhibition of MepA in Staphylococcus aureus K2886 assessed as reduction of ethidium bromide MIC at 1.56 ug/mL relative to control. An outline of the steps:
(§1)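 Ethidium bromide MIC by CLSI microdilution, alone and combined with test compound. Strain SA-K2886 is norA-deleted and carries pALC2073-mepA, with mepA under a xyl/tetO promoter; 0.05 μg/mL tetracycline was included throughout to induce expression.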

In assay [3] the target is T1, Quinolone resistance protein NorA (Staphylococcus aureus) (UniProt P0A0J7).
T1 sequence (whole entry): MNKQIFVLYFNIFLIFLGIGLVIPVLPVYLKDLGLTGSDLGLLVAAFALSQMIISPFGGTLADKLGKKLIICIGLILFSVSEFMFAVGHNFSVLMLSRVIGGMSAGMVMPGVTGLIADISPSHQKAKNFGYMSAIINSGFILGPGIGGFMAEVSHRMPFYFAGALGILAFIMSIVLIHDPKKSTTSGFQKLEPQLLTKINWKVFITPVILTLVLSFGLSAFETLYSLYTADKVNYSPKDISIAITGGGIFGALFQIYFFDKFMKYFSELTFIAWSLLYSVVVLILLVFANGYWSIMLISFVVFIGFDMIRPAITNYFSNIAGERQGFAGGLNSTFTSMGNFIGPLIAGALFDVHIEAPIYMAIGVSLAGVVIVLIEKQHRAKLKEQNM
Put plainly: Inhibition of NorA in Staphylococcus aureus ATCC 25923 assessed as reduction of ciprofloxacin MIC at 0.78 to 100 ug/mL. An outline of the steps:
(§2)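 Ciprofloxacin MIC determined by CLSI broth microdilution, alone and combined with scalar dilutions of freshly prepared test compound; checkerboard combination format. Strains: ATCC 25923 (wild type), SA-1199 (norA wt), SA-1199B (norA overexpressing, GrlA A116E), SA-K2378 (norA on multicopy pCU1) and SA-K1902 (norA-deleted).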

The subject of assay [4] is Staphylococcus aureus. Kind of assay: Inhibition of MepA in Staphylococcus aureus K2886 assessed as reduction of ethidium bromide MIC at 0.78 to 100 ug/mL. An outline of the steps:
(§3)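 The strains are norA-deleted S. aureus carrying pALC2073-mepA (K2886) or the empty pALC2073 vector (K2885). Cloned genes are under a xyl/tetO promoter, induced by 0.05 μg/mL tetracycline, which was present in all experiments with these strains. EtBr MICs were determined by CLSI microdilution, with and without test compound.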

The target in assay [5] is T1, Quinolone resistance protein NorA (Staphylococcus aureus). Put plainly: Inhibition of NorA in Staphylococcus aureus 1199B harboring grlA A116E mutant assessed as reduction of ciprofloxacin MIC at 3.13 ug/mL relative to control. In short, it runs like this:
as §2

Assay [6] shares this target. Put plainly: Inhibition of wild type NorA in Staphylococcus aureus 1199 assessed as reduction of ciprofloxacin MIC at 0.78 to 100 ug/mL. In short, it runs like this:
as §2

Assay [7] shares this target. Kind of assay: Inhibition of NorA in Staphylococcus aureus K2378 assessed as reduction of ciprofloxacin MIC at 0.78 to 100 ug/mL relative to control. An outline of the steps: as §2
Assay [8] deals with Staphylococcus aureus. Kind of assay: Antibacterial activity against Staphylococcus aureus 1199B overexpressing NorA and grlA A116E mutant assessed as growth inhibition by microdilution method. Type of assay: functional. In short, it runs like this: (§4)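 Broth microdilution MIC per CLSI guidelines for intrinsic antistaphylococcal activity; highest concentration tested 100 μg/mL. SA-1199 is the norA wild-type parent, SA-1199B overexpresses norA and carries GrlA A116E, and SA-K2378 overexpresses norA from multicopy plasmid pCU1 in the norA-deleted SA-K1902 background.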
(In broth dilution the organism is exposed to a series of concentrations in liquid medium.)

Assay [9] has as its system Staphylococcus aureus. Kind of assay: Reduction of ethidium bromide MIC in mepA-deficient Staphylococcus aureus K2885 at 0.78 to 100 ug/mL. The class given is functional, organism-based. An outline of the steps:
as §3

The test system of assay [10] is Staphylococcus aureus. Kind of assay: Antibacterial activity against wild type Staphylococcus aureus ATCC 25923 assessed as growth inhibition by microdilution method. The class given is functional. In short, it runs like this:
(§5)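 Broth microdilution MIC determination following CLSI guidelines. Strains: wild-type ATCC 25923 and SA-K1902 (norA−). Intrinsic activity was tested up to a top concentration of 100 μg/mL.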

The test system of assay [11] is Staphylococcus aureus. Put plainly: Antibacterial activity against Staphylococcus aureus K2378 overexpressing norA assessed as growth inhibition by microdilution method. Type of assay: functional. An outline of the steps: as §4
Assay [12] has as its system Staphylococcus aureus. Kind of assay: Antibacterial activity against norA-deficient Staphylococcus aureus K1902 assessed as growth inhibition by microdilution method. The class given is functional. An outline of the steps:
as §5

For assay [13], the target named is T1, Quinolone resistance protein NorA (Staphylococcus aureus). Put plainly: Inhibition of NorA in Staphylococcus aureus 1199B harboring grlA A116E mutant assessed as inhibition of ethidium bromide efflux at 50 uM measured for 5 mins by fluorometric analysis relative to control. An outline of the steps: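 EtBr loss from SA-1199B (norA overexpressing, GrlA A116E) measured fluorometrically with inhibitor at 50 μM, compared with no-inhibitor control. Read-out is mean total efflux over a 5 min time course, expressed as percent reduction in efflux. Usually run in duplicate.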

In assay [14] the test system is Staphylococcus aureus. Kind of assay: Reduction of ciprofloxacin MIC in norA-deficient Staphylococcus aureus K1902 at 0.78 to 100 ug/mL. The class given is functional, organism-based. An outline of the steps:
as §2

Assay [15] relates to Staphylococcus aureus. Put plainly: Antibacterial activity against Staphylococcus aureus 1199 harboring wild type norA assessed as growth inhibition by microdilution method.
The target in assay [16] is T1, Quinolone resistance protein NorA (Staphylococcus aureus). Kind of assay: Inhibition of NorA in Staphylococcus aureus K2378 assessed as reduction of ciprofloxacin MIC at 0.78 ug/mL relative to control. In short, it runs like this:
as §2

For assay [17], the system named is Staphylococcus aureus. Kind of assay: Inhibition of MepA in Staphylococcus aureus K2886 assessed as reduction of ethidium bromide MIC at 0.78 ug/mL relative to control. In short, it runs like this: as §1

On to `CCCOc1ccc(-c2cc(OCCN3CCNCC3)c3ccccc3n2)cc1`, for which the IC50 in [1] was 8.3 µM. In addition, the fold change (FC) in the assay with Staphylococcus aureus [2] was 16; in assay [5] it was 16; in assay [7], 4. Besides, the inhibition result in assay [3] and in assay [6] was “inactive” in each case. Moreover, in the assay with Staphylococcus aureus [4], the inhibition result is “Active”. The MIC with Staphylococcus aureus [8] was more than 200 µM; in the assay on Staphylococcus aureus [10], more than 100 µg/mL; with Staphylococcus aureus [11], 50 µg/mL; with Staphylococcus aureus [12], 25 µg/mL; in the assay on Staphylococcus aureus [15], more than 100 µg/mL. Besides, the outcome in the assay on Staphylococcus aureus [9] and with Staphylococcus aureus [14] was inactive. Further, the inhibition in assay [13] amounted to 93.4%.

As for `CCCOc1ccc(-c2cc(OCCN3CCCCCC3)c3ccccc3n2)cc1`, the IC50 in assay [1] was found to be 6.4 µM. The inhibition entry in [3] and in assay [6] was “inactive” each time. Also, the inhibition entry in the assay on Staphylococcus aureus [4] is “Active”. Moreover, the fold change (FC) (in assay [16]; in [5]; in assay [7]; in the assay with Staphylococcus aureus [17]) was 16 each time. Also, the MIC in the assay on Staphylococcus aureus [8] was more than 200 µM; in the assay with Staphylococcus aureus [10], more than 100 µg/mL; in the assay with Staphylococcus aureus [11], 50 µg/mL; with Staphylococcus aureus [12] it was 50 µg/mL; in the assay with Staphylococcus aureus [15], more than 100 µg/mL. Moreover, the result in the assay with Staphylococcus aureus [9] and in the assay with Staphylococcus aureus [14] was inactive. Further, the inhibition in assay [13] came out at 86%.

A word on the IC50: it is the midpoint of a concentration-inhibition curve. As a reminder, the inhibition is the change of the read-out against control, counted positive when it falls. One may read the MIC as the least concentration at which growth counts as inhibited.
